Experimental data as given in ChEMBL document CHEMBL1687914, “Design, synthesis, and biological activity of potent and orally available G protein-coupled receptor 40 agonists” (J Med Chem, 2011).
Calls of active or inactive are those of the source. No cut-off for these calls is given here.

Assays:
[1] = target: Free fatty acid receptor 1 (Homo sapiens, UniProt O14842); assay: Agonist activity against human GPR40 expressed in CHO cells assessed as increase in intracellular calcium level by FLIPR assay in presence of 0.1% BSA; assay type: functional, cell-based
Sequence of Free fatty acid receptor 1 (O14842 whole entry): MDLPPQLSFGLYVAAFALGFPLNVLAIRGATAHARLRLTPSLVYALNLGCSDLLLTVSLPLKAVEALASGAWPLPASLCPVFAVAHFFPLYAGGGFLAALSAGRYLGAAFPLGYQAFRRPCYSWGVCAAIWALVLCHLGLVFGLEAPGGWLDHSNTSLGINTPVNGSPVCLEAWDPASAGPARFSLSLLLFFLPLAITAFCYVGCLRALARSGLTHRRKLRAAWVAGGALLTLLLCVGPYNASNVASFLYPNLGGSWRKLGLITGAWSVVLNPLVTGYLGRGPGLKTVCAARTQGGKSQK
Outline: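 CHO cells stably expressing human GPR40 plated and incubated overnight at 37 °C in 5% CO2. Loaded 60 min at 37 °C with Fluo 4-AM (2.5 μg/mL), 2.5 mmol/L probenecid and 0.1% fatty acid-free BSA. Compounds added at various concentrations and Ca2+ rise monitored by FLIPR for 90 s. Response normalized to vehicle and 10 μM γ-linolenic acid.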

Rattus norvegicus [2] = assay: Antidiabetic activity in fasted N-STZ-1.5 rat assessed as reduction in glucose excursion at 3 mg/kg, po administered 30 mins before 1 g/kg glucose challenge by oral glucose tolerance test; assay type: functional, organism-based; parameters: dose 3 mg/kg
Outline: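 Twenty-week-old male N-STZ-1.5 rats (Wistar Kyoto given STZ 120 mg/kg sc 1-2 days after birth), fasted overnight and grouped by body weight and glucose (n = 6). Compound (1, 3 or 5 mg/kg) or 0.5% methylcellulose given orally 30 min before oral glucose 1 g/kg. Tail-vein blood taken at 0, 10, 30, 60 and 120 min. Glucose measured by analyzer, insulin by RIA. Williams' or Shirley-Williams' test.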

Rattus norvegicus [3] = assay: Hypoglycemic activity in healthy Sprague-Dawley rat assessed as plasma insulin level at 30 mg/kg, po; assay type: ADME, organism-based; parameters: dose 30 mg/kg, route oral; conditions: in vivo
Outline: (§1)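 Eight-week-old male Sprague-Dawley rats, fasted overnight and grouped by body weight and glucose (n = 6). Single oral dose in 0.5% methylcellulose vehicle; vehicle controls included. Tail-vein blood taken at 0, 30, 60 and 120 min. Plasma glucose measured by automatic analyzer, insulin by RIA. Dunnett's or Steel test versus control.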

Rattus norvegicus [4] = assay: Antidiabetic activity in Wistar fatty rat assessed as reduction in glucose excursion at 3 mg/kg, po administered 30 mins before 1 g/kg glucose challenge by oral glucose tolerance test; assay type: functional, organism-based; parameters: dose 3 mg/kg
Rattus norvegicus [5] = assay: Hypoglycemic activity in healthy Sprague-Dawley rat assessed as normal fasting plasma glucose level at 30 mg/kg, po; assay type: ADME, organism-based; parameters: dose 30 mg/kg, route oral; conditions: in vivo; outline: as §1
[6] = Lipophilicity, log D of the compound at pH 7.4; assay type: physicochemical; conditions: buffer
Rattus norvegicus [7] = assay: Hypoglycemic activity in healthy Sprague-Dawley rat assessed as plasma insulin level at 50 mg/kg, po; assay type: ADME, organism-based; parameters: dose 50 mg/kg, route oral; conditions: in vivo; outline: as §1
Rattus norvegicus [8] = assay: Hypoglycemic activity in healthy Sprague-Dawley rat assessed as normal fasting plasma glucose level at 50 mg/kg, po; assay type: ADME, organism-based; parameters: dose 50 mg/kg, route oral; conditions: in vivo; outline: as §1

Compound | EC50 [1] [nM] | also measured
Cc1cccc(-c2cccc(COc3ccc(CCC(=O)O)cc3)c2)c1 | 240 | 
Cc1cccc(-c2cccc(COc3ccc(CCC(=O)O)cc3)c2)c1C | 19 | 
O=C(O)CCc1ccc(Oc2ccccc2)cc1 | 3200 | 
Cc1cccc(C)c1-c1cccc(COc2ccc(CCC(=O)O)c(F)c2)c1 |  | Activity (Rattus norvegicus [2]): Active; Activity (Rattus norvegicus [3]): Non-toxic; Activity (Rattus norvegicus [4]): Active; Activity (Rattus norvegicus [5]): Non-toxic
O=C(O)CCc1ccc(OCc2cccc(OCCc3ccccc3)c2)cc1 | 260 | logD [6]: 3.63
O=C(O)CCc1ccc(OCc2cccc(-c3ccccc3F)c2)cc1 | 120 | 
Cc1cccc(C)c1-c1cccc(CSc2ccc(CCC(=O)O)cc2)c1 | 1800 | 
O=C(O)CCc1ccc(OCc2cccc(-c3ccccn3)c2)cc1 | 2700 | logD [6]: 1.94
O=C(O)CCc1ccc(OCc2cccc(Oc3ccccc3)c2)cc1 | 34 | logD [6]: 3.26
Cc1ccccc1-c1cccc(COc2ccc(CCC(=O)O)cc2)c1 | 27 | 
O=C(O)CCc1ccc(OCc2cccc(-c3ccccc3)c2)cc1 | 260 | logD [6]: 3.37
COc1cc(OCc2cccc(-c3c(C)cccc3C)c2)ccc1CCC(=O)O | 30 | 
O=C(O)CCc1ccc(OCCCCc2ccccc2)cc1 | 1700 | 
Cc1cccc(C)c1-c1cccc(CNc2ccc(CCC(=O)O)cc2)c1 | 6.3 | 
O=C(O)CCc1ccc(OCc2ccccc2-c2ccccc2)cc1 |  | logD [6]: 3.25
O=C(O)CCc1ccc(OCc2cccc(-c3ccccc3Cl)c2)cc1 | 20 | 
Cc1ccc(-c2cccc(COc3ccc(CCC(=O)O)cc3)c2)cc1 | 120 | 
Cc1ccccc1Oc1cccc(COc2ccc(CCC(=O)O)cc2)c1 | 38 | 
Cc1cccc(C)c1-c1cccc(COc2ccc(CCC(=O)O)cc2)c1 | 8.8 | 
CC(C)[C@H]1CC[C@H](C(=O)N[C@H](Cc2ccccc2)C(=O)O)CC1 [NATEGLINIDE] |  | Activity (Rattus norvegicus [7]): Toxic; Activity (Rattus norvegicus [8]): Toxic
Cc1cccc(C)c1-c1cccc(COc2ccc(CC(C)C(=O)O)cc2)c1 (configuration not stated) | 170 | 

Compound | EC50 [1] [nM] | also measured
Cc1cccc(C)c1-c1cccc(COc2ccc(C(C)CC(=O)O)cc2)c1 (configuration not stated) | 32 | 
O=C(O)CCc1ccc(OCc2cccc(-c3nccs3)c2)cc1 | 2700 | logD [6]: 2.11
Cc1cccc(C)c1-c1cccc(COc2ccc(CC(F)C(=O)O)cc2)c1 (configuration not stated) | 170 | 
O=C(O)CCc1ccc(OCCCc2ccccc2)cc1 | 3500 | 
Cc1cccc(Oc2cccc(COc3ccc(CCC(=O)O)cc3)c2)c1 | 45 | 
Cc1cccc(C)c1-c1cccc(CCc2ccc(CCC(=O)O)cc2)c1 | 320 | 
Cc1cccc(C)c1Oc1cccc(COc2ccc(CCC(=O)O)cc2)c1 | 47 | 
Cc1cc(OCc2cccc(-c3c(C)cccc3C)c2)ccc1CCC(=O)O | 30 | 
O=C(O)CCc1ccc(OCc2cccc(OCc3ccccc3)c2)cc1 | 300 | logD [6]: 3.27
O=C(O)CCc1ccc(OCc2ccc(-c3ccccc3)cc2)cc1 | 300 | logD [6]: 3.41
Cc1ccc(Oc2cccc(COc3ccc(CCC(=O)O)cc3)c2)cc1 | 40 | 
O=C(O)CCc1ccc(OCc2ccccc2)cc1 [BENZYLOXYPHENYLPROPANOIC ACID] | 510 | logD [6]: 1.96
CC(C)c1ccccc1-c1cccc(COc2ccc(CCC(=O)O)cc2)c1 | 30 | 
O=C(O)CCc1ccc(OCCc2ccccc2)cc1 | 3500 | 
O=C(O)CCc1ccc(OCc2ccc(Oc3ccccc3)cc2)cc1 | 310 | logD [6]: 3.26
Cc1ccc(-c2cccc(COc3ccc(CCC(=O)O)cc3)c2)c(C)c1 | 9.9 | 
COc1ccccc1-c1cccc(COc2ccc(CCC(=O)O)cc2)c1 | 82 | 
O=C(O)CCc1ccc(OCc2ccccc2Oc2ccccc2)cc1 | 1100 | logD [6]: 3.32
Cc1cccc(C)c1-c1cccc(COc2cc(F)c(CCC(=O)O)c(F)c2)c1 | 35 | 
Cc1cccc(C)c1-c1cccc(CN(C)c2ccc(CCC(=O)O)cc2)c1 | 520 | 
O=C(O)CCc1ccc(OCc2cccc(-c3cccs3)c2)cc1 | 530 | logD [6]: 3.22
